Test results as given in ChEMBL document CHEMBL1122504, “Heterocyclic Quinones. 4. A new highly cytotoxic drug: 6,7-bis(1-aziridinyl)-5,8-quinazolinedione” (1983).
Values joined by “and” are separate entries in the source; they are usually repeats but may differ in a detail not shown here. Equal entries are not always repeated.

Test system: L1210
Assay: Concentration that decreases the growth rate of the L1210 cells by 50% after 48 hr of culture
Format: functional
Conditions: Mus musculus, L1210, 48 h; read-out: ID50 (the source's name)
Summary of the method: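 L1210 leukemia cells cultured with increasing drug concentrations for 48 h at 37 °C under 5% CO2. Percentage inhibition of control growth was fitted by least-squares linear regression against log dose, and the concentration lowering control growth by 50% was estimated from the regression equation.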

IC50 | SMILES
0.593 µg/mL and 3.12 µM | COC1=CC(=O)c2ncncc2C1=O
0.889 µg/mL and 3.31 µM | COC1=C(Br)C(=O)c2ncncc2C1=O
0.359 µg/mL and 1.48 µM | O=C1C(N2CCCCC2)=CC(=O)c2ncncc21
0.215 µg/mL and 1.05 µM | COC1=C(N)C(=O)c2ncncc2C1=O
